Measured values from ChEMBL document CHEMBL4118213, “Drug efficacy of novel 3-O-methoxy-4-halo disubstituted 5,7-dimethoxy chromans; evaluated via DNA gyrase inhibition, bacterial cell wall lesion and antibacterial prospective” (Bioorg Med Chem, 2018).
Values after ≈ are worked out from the molar mass of the structure shown. Active and inactive are the calls of the source. The rule behind the calls is not given here.

What was measured:
[1] = Cytotoxicity against human MCF7 cells assessed as cell viability after 6 hrs by MTT assay relative to control; assay type: cell-based; set-up: concentration or dose not given beside the values; details: read-out: Activity
How it was run: (§1)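 MTT assay on MCF-7 and MCF-10 cells (n = 4), with DMSO as control and doxorubicin as standard. Viability was read at several times after treatment and calculated as mean OD/control OD × 100%.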

[2] = test system: Corynebacterium diphtheriae; assay: Antibacterial activity against Corynebacterium diphtheriae MTCC 116 assessed as cell wall degradation by measuring dead cells measured every 30 mins up to 180 mins by microscopic method; assay type: functional, organism-based
How it was run: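 C. diphtheriae was grown overnight in Loeffler medium and examined after treatment. Dead cells/cell debris were estimated every 30 min until whole-culture death. Total and dead cell stains were applied for 1 h in the dark at room temperature, then fluorescence was read at Ex 490/Em 525 and Ex 536/Em 617 nm, in triplicate.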

[3] = test system: Erythrocyte; assay: Hemolytic activity in human RBC assessed as membrane mortification by absorbance method; assay type: ADME, cell-based
How it was run: (§2)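 Human red blood cell membrane stabilization tested at various concentrations (n = 4) in 96-well format, with distilled water taken as 100% hemolysis. Absorbance read-out; IC50 taken from the percentage inhibition versus concentration curve.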

[4] = test system: Streptococcus pyogenes; assay: Antibacterial activity against Streptococcus pyogenes MTCC 442; assay type: functional
How it was run: (§3)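 MIC determined against six bacterial strains over a range of concentrations, with 1% DMSO as the untreated control and novobiocin as the standard. Values are averages of n = 5.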

[5] = target: DNA gyrase (Staphylococcus aureus, UniProt P0A0K8+P20831); assay: Inhibition of Staphylococcus aureus DNA gyrase assessed as reduction in relaxation of pBR322 DNA by […] analysis; assay type: protein-complex assay
How it was run: (§4)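 pBR322 DNA incubated with S. aureus DNA gyrase with or without compound (1.5 µg) and novobiocin as positive control. Products resolved by gel electrophoresis. IC50 from the dose–response curve; mean of duplicate or triplicate measurements.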

[6] = test system: Erythrocyte; assay: Hemolytic activity in human RBC assessed as membrane mortification by measuring […] stabilization by absorbance method relative to control; assay type: ADME, cell-based; set-up: concentration or dose not given beside the values; how it was run: as §2
[7] = Cytotoxicity against human MCF7 cells assessed as cell viability after 4 hrs by MTT assay relative to control; assay type: cell-based; set-up: concentration or dose not given beside the values; details: read-out: Activity; how it was run: as §1
[8] = test system: Pseudomonas aeruginosa; assay: Antibacterial activity against Pseudomonas aeruginosa MTCC 424; assay type: functional; how it was run: as §3
[9] = test system: MCF7; assay: Cytotoxicity against human MCF7 cells after 8 hrs by MTT assay; assay type: cell-based; details: for Activity: human, mcf7, 8 h; how it was run: as §1
[10] = test system: Corynebacterium diphtheriae; assay: Antibacterial activity against Corynebacterium diphtheriae MTCC 116; assay type: functional; how it was run: as §3
[11] = target: DNA gyrase (Staphylococcus aureus) (UniProt P0A0K8+P20831); assay: Inhibition of Staphylococcus aureus DNA gyrase assessed as reduction in relaxation of pBR322 DNA at 1.5 ug by […] analysis relative to control; assay type: protein-complex assay; how it was run: as §4
[12] = test system: Escherichia coli; assay: Antibacterial activity against Escherichia coli MTCC 443; assay type: functional; how it was run: as §3
[13] = test system: Staphylococcus aureus; assay: Antibacterial activity against Staphylococcus aureus MTCC 96; assay type: functional; how it was run: as §3
[14] = test system: Klebsiella pneumoniae; assay: Antibacterial activity against Klebsiella pneumoniae MTCC 530; assay type: functional; how it was run: as §3
[15] = test system: MCF10; assay: Cytotoxicity against human MCF10 cells after 8 hrs by MTT assay; assay type: cell-based; details: mcf10, 8 h; how it was run: as §1
[16] = test system: Erythrocyte; assay: Hemolytic activity in human RBC assessed as mean absorbance (reference value: 0.1868 +/- 0.033); assay type: ADME, cell-based; how it was run: as §2

DNA gyrase (Staphylococcus aureus), sequence (P0A0K8 2-644 limits assumed): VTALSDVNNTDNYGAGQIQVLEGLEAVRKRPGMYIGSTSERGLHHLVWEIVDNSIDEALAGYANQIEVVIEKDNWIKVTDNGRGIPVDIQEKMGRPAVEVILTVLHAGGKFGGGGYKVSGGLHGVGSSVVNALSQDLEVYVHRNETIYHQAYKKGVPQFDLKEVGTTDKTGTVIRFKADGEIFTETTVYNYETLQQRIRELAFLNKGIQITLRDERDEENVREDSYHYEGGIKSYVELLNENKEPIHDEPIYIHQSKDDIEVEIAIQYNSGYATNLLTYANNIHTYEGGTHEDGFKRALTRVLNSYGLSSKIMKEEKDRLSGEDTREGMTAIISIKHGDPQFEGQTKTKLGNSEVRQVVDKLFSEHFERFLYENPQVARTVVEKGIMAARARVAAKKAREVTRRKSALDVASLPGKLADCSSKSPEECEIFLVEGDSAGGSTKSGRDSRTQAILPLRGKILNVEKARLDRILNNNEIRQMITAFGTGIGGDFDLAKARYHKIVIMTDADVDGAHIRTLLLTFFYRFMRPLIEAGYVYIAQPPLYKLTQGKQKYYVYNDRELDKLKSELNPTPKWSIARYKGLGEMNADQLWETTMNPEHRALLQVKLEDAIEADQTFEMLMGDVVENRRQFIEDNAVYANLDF
DNA gyrase (Staphylococcus aureus), sequence (P20831 whole entry partner): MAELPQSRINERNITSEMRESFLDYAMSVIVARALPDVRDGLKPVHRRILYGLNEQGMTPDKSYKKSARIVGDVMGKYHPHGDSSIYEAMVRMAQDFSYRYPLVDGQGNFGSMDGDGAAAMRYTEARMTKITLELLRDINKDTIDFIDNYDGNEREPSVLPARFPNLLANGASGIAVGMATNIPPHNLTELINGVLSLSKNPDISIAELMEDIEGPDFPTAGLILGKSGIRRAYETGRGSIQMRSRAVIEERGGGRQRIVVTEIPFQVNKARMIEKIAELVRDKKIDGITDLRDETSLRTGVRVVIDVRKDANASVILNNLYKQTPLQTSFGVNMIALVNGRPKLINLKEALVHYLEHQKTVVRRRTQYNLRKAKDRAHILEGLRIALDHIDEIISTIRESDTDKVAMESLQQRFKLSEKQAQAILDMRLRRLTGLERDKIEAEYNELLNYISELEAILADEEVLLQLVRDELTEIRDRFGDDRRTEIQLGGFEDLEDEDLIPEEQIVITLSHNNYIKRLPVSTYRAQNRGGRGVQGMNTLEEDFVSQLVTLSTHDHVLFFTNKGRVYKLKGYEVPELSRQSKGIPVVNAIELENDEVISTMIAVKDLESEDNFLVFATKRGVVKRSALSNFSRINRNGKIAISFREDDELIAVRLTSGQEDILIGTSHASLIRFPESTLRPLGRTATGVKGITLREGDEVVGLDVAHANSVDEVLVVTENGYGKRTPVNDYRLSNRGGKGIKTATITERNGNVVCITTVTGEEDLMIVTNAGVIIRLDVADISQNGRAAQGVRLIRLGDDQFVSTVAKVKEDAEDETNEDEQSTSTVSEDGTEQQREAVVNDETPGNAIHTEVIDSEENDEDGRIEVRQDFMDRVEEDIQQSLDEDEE
DNA gyrase, sequence (P0A0K8 whole entry): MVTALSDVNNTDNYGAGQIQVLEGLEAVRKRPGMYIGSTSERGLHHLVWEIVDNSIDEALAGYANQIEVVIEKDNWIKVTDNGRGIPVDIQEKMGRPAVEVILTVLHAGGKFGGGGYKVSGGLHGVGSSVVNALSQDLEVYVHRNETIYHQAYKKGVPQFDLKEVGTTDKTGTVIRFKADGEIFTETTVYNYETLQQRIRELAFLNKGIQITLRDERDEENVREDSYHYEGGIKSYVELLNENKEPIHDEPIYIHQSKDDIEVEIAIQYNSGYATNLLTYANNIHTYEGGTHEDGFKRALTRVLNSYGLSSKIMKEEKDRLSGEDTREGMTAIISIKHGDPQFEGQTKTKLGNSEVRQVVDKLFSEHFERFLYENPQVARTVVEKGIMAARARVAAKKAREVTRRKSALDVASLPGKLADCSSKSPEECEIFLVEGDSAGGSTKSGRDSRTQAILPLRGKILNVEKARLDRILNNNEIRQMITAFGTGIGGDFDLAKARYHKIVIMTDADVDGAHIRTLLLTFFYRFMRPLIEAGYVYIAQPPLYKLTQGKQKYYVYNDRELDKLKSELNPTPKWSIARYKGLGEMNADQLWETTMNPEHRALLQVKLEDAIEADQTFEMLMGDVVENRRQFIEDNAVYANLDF
DNA gyrase, sequence (P20831 whole entry): as the sequence (P20831 whole entry partner) above

Structure (SMILES) | viability at 6 h [1] | Activity [2] | IC50 [3] | MIC [4] | IC50 [5] | Activity [6] | viability at 4 h [7] | MIC [8] | Activity [9] | MIC [10] | inhibition [11] | MIC [12] | MIC [13] | MIC [14] | Activity [15] | Activity [16] | IC50 ([9]; Homo sapiens, MCF7, 8 h)
COc1cc(O)c2c(c1C(C)=O)OC(C)(C)C(OC)C2Cl (configuration not stated) | 16% | Active | 0.0102 µg/mL (≈ 0.0324 µM) | 0.87 µg/mL (≈ 2.76 µM) | 3.5 nM | 93.25% | 20% | 0.87 µg/mL (≈ 2.76 µM) | Dose-dependent effect | 0.68 µg/mL (≈ 2.16 µM) | 90% | 0.68 µg/mL (≈ 2.16 µM) | 0.08 µg/mL (≈ 0.254 µM) | 0.72 µg/mL (≈ 2.29 µM) | Non-Toxic | 0.4242 | 
CO[C@@H]1[C@@H](OC(N)=O)[C@@H](O)[C@H](Oc2ccc3c(O)c(NC(=O)c4ccc(O)c(CC=C(C)C)c4)c(=O)oc3c2C)OC1(C)C [NOVOBIOCIN] |  |  |  | 3.24 µg/mL (≈ 5.29 µM) |  |  |  | 1.75 to 100 µg/mL (≈ 2.86 to 163 µM) |  | 1.32 µg/mL (≈ 2.15 µM) |  | 4.94 to 5 µg/mL (≈ 8.06 to 8.16 µM) | 0.78 to 0.92 µg/mL (≈ 1.27 to 1.5 µM) | 0.5 to 0.75 µg/mL (≈ 0.816 to 1.22 µM) |  |  | 
COc1cc(OC)c2c(c1C(C)=O)OC(C)(C)C(OC)C2F (configuration not stated) | 16% | Active | 0.0922 µg/mL (≈ 0.295 µM) | 0.94 µg/mL (≈ 3.01 µM) | 9.5 nM | 85.15% | 20% | 0.94 µg/mL (≈ 3.01 µM) | Dose-dependent effect | 0.92 µg/mL (≈ 2.95 µM) | 78 to 94% | 0.92 µg/mL (≈ 2.95 µM) | 0.16 µg/mL (≈ 0.512 µM) | 0.76 µg/mL (≈ 2.43 µM) | Non-Toxic | 0.3947 | 
COc1cc(OC)c2c(c1C(C)=O)OC(C)(C)C(O)C2Br (configuration not stated) |  |  |  |  | 1.86 to 24 nM |  |  |  |  |  | 78 to 94% |  |  |  |  |  | 
COc1cc2c(c(O)c1C(C)=O)C(=O)CC(C)(C)O2 |  | Active | 1.24 µg/mL (≈ 4.69 µM) | 3.12 µg/mL (≈ 11.8 µM) | 1.86 to 24 nM | 80.65% |  | 1.67 µg/mL (≈ 6.32 µM) |  | 1.02 µg/mL (≈ 3.86 µM) | 78 to 94% | 0.99 µg/mL (≈ 3.75 µM) | 1 µg/mL (≈ 3.78 µM) | 2.24 µg/mL (≈ 8.48 µM) |  | 0.3841 | 
COc1cc(O)c2c(c1C(C)=O)OC(C)(C)C=C2 | 16% | Active | 0.0182 µg/mL (≈ 0.0733 µM) | 1 µg/mL (≈ 4.03 µM) | 7.5 nM | 90.45% | 20% | 1.02 µg/mL (≈ 4.11 µM) | Dose-dependent effect | 0.82 µg/mL (≈ 3.3 µM) | 78 to 94% | 0.88 µg/mL (≈ 3.54 µM) | 0.1 µg/mL (≈ 0.403 µM) | 0.9 µg/mL (≈ 3.62 µM) | Non-Toxic | 0.4624 | 
COc1cc2c(c(OC)c1C(C)=O)[C@H](O)[C@H](O)C(C)(C)O2 |  | Active | 1 µg/mL (≈ 3.38 µM) | 5.02 µg/mL (≈ 16.9 µM) | 1.86 to 24 nM | 80.88% |  | 3.01 µg/mL (≈ 10.2 µM) |  | 1.28 µg/mL (≈ 4.32 µM) | 78 to 94% | 4.1 µg/mL (≈ 13.8 µM) | 1.54 µg/mL (≈ 5.2 µM) | 3.88 µg/mL (≈ 13.1 µM) |  | 0.3611 | 
COc1cc(OC)c2c(c1C(C)=O)OC(C)(C)[C@H](O)[C@@H]2O | 16% | Active | 0.88 µg/mL (≈ 2.97 µM) | 2.85 µg/mL (≈ 9.62 µM) | 10 nM | 85.31% | 20% | 4.52 µg/mL (≈ 15.3 µM) | Dose-dependent effect | 0.99 µg/mL (≈ 3.34 µM) | 78 to 94% | 2.24 µg/mL (≈ 7.56 µM) | 0.92 µg/mL (≈ 3.1 µM) | 2.18 µg/mL (≈ 7.36 µM) | Non-Toxic | 0.3888 | 
COc1c(Br)c(OC)c(C(C)=O)c2c1C=CC(C)(C)O2 |  | Active | 0.124 µg/mL (≈ 0.364 µM) | 2.04 µg/mL (≈ 5.98 µM) | 1.86 to 24 nM | 86.16% |  | 3.12 µg/mL (≈ 9.14 µM) |  | 1.08 µg/mL (≈ 3.17 µM) | 78 to 94% | 2.13 µg/mL (≈ 6.24 µM) | 0.99 µg/mL (≈ 2.9 µM) | 1.99 µg/mL (≈ 5.83 µM) |  | 0.3634 | 
COc1cc(OC)c2c(c1C(C)=O)OC(C)(C)[C@@H](O)[C@H]2O |  | Active | 0.0094 µg/mL (≈ 0.0317 µM) | 1.02 µg/mL (≈ 3.44 µM) | 1.86 to 24 nM | 88.52% |  | 1.01 µg/mL (≈ 3.41 µM) |  | 0.9 µg/mL (≈ 3.04 µM) | 78 to 94% | 0.84 µg/mL (≈ 2.83 µM) | 0.64 µg/mL (≈ 2.16 µM) | 0.92 µg/mL (≈ 3.1 µM) |  | 0.4046 | 
COc1cc(OS(=O)(=O)C(F)(F)F)c2c(c1C(C)=O)OC(C)(C)C=C2 | 16% | Active | 0.0012 µg/mL (≈ 0.00316 µM) | 0.83 µg/mL (≈ 2.18 µM) | 2.5 nM | 98.84% | 20% | 0.84 µg/mL (≈ 2.21 µM) |  | 0.04 µg/mL (≈ 0.105 µM) | 94% | 0.64 µg/mL (≈ 1.68 µM) | 0.02 µg/mL (≈ 0.0526 µM) | 0.64 µg/mL (≈ 1.68 µM) | Non-Toxic | 0.4852 | 10 nM
CO[C@@H]1[C@@H](OC(=O)c2ccc(C)[nH]2)[C@@H](O)[C@H](Oc2ccc3c(O)c(NC(=O)c4ccc(O)c(CC=C(C)C)c4)c(=O)oc3c2Cl)OC1(C)C |  |  |  |  |  |  |  |  |  |  | 86% |  |  |  |  |  | 
COc1cc(OC)c2c(c1C(C)=O)OC(C)(C)C(OC)C2Cl (configuration not stated) |  | Active | 0.222 µg/mL (≈ 0.676 µM) | 1.07 µg/mL (≈ 3.25 µM) | 1.86 to 24 nM | 86.37% |  | 1.02 µg/mL (≈ 3.1 µM) |  | 0.21 µg/mL (≈ 0.639 µM) | 78 to 94% | 1 µg/mL (≈ 3.04 µM) | 0.18 µg/mL (≈ 0.547 µM) | 0.96 µg/mL (≈ 2.92 µM) |  | 0.3659 | 
COc1ccc2c(c1)c(CC(=O)O)c(C)n2C(=O)c1ccc(Cl)cc1 [INDOMETHACIN] |  |  | 0.086 µg/mL (≈ 0.24 µM) |  |  | 85.64% |  |  |  |  |  |  |  |  |  | 0.3834 | 
